The subject of assay [1] is Quadruplex DNA. Kind of assay: Stabilization of G-quadruplex VEGF 5-FAM-CGGGGCGGGCCGGGGGCGGGGT-TAMRA-3 (unknown origin) assessed as change in melting temperature at 10 uM incubated for 1 hr in dark condition by FRET-based melting assay. Type of assay: nucleic-acid assay. An outline of the steps: (§1)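 FRET melting of dual-fluorophore (FAM/TAMRA) tagged G-quadruplex (200 nM) in 60 mM potassium cacodylate, pH 7.4. The screen used 1 μM ligand; dose series used 1, 3, 5, 7 and 10 μM. ΔTm was taken against the Tm of the same oligonucleotide without ligand.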

Assay [2] relates to Quadruplex DNA. Briefly: Binding affinity to excessive G-quadruplex c-KIT1 5-FAM-GGGAGGGCGCTGGGAGGAGGG-TAMRA-3 (unknown origin) assessed as fold increase in fluorescence intensity at 1 uM incubated for 1 hr in dark condition by fluorescence spectroscopy assay. Type of assay: nucleic-acid assay. An outline of the steps: (§2)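 Fluorimetric titration in 100 mM Tris-KCl buffer, pH 7.4. Ligand fixed at 1.0 μM and titrated with increasing concentrations of each G-quadruplex until fluorescence saturation. The fold increase in ligand fluorescence intensity was read, and Kd was derived from the titration plot.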

The test system of assay [3] is K562. Briefly: Attenuation of proto-oncogene expression in human c-KIT-positive K562 cells assessed as reduction in c-KIT oncogene expression at 3 uM measured after 24 hrs by qRT-PCR analysis relative to control. Type of assay: functional. The gist of the method:
(§3)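 K562 cells treated 24 h at two doses per ligand (3 and 6 μM, 5.5 and 11 μM; positive control 2 and 4 μM). c-KIT, c-MYC and BCL-2 mRNA measured by qRT-PCR and normalized to housekeeping gene 18s, relative to untreated control.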
(In general: In qPCR the cycle at which signal appears reflects the starting amount.)

The test system of assay [4] is Quadruplex DNA. Kind of assay: Stabilization of G-quadruplex BCL2 5-FAM-AGGGGCGGGCGCGGGAGGAAGGGGGCGGGAGCGGGGCTG-TAMRA-3 (unknown origin) assessed as change in melting temperature at 10 uM incubated for 1 hr in dark condition by FRET-based melting assay. Type of assay: nucleic-acid assay. An outline of the steps:
as §1

Assay [5] deals with Quadruplex DNA. Kind of assay: Stabilization of G-quadruplex BCL2 5-FAM-AGGGGCGGGCGCGGGAGGAAGGGGGCGGGAGCGGGGCTG-TAMRA-3 (unknown origin) assessed as change in melting temperature at 1 uM incubated for 1 hr in dark condition by FRET-based melting assay. Type of assay: nucleic-acid assay. The gist of the method: (§4)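 FRET melting of dual-fluorophore-tagged oligonucleotides (200 nM) in 60 mM potassium cacodylate buffer, pH 7.4, with ligand at 1 μM; ΔTm taken against the ligand-free oligonucleotide Tm as control.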

Assay [6] is described as follows: Reduction of c-KIT oncogene expression in human K562 cells transfected with c-KIT plasmid construct assessed as reduction in luciferase expression at 6 uM measured after 36 hrs by luciferase reporter assay. Format: functional. An outline of the steps:
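K562 cells were transfected with luciferase plasmids carrying the c-KIT, c-MYC or BCL-2 promoter G4. They were then treated with ligand (3 and 6 μM or 5.5 and 11 μM), and relative luciferase expression was measured.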
A general note: A reporter such as luciferase makes a cellular process visible.

A further assay deals with Calf thymus DNA. Kind of assay: Binding affinity to calf thymus ds DNA assessed as dissociation constant by fluorescence spectroscopy assay. Format: nucleic-acid assay, Bos taurus. The gist of the method:
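Fluorimetric titration of ligand held at 1.0 μM with increasing concentrations of G4 or dsDNA until saturation. Change in ligand fluorescence intensity was fitted for Kd. Run in 100 mM Tris-KCl buffer, pH 7.4.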

Assay [7] has as its target Quadruplex DNA. Kind of assay: Binding affinity to G-quadruplex c-KIT1 5-FAM-GGGAGGGCGCTGGGAGGAGGG-TAMRA-3 (unknown origin) assessed as dissociation constant by isothermal titration calorimetry (ITC) assay. Type of assay: nucleic-acid assay. The gist of the method:
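ITC of ligand binding to folded G4 in 100 mM Tris-KCl buffer, pH 7.4. Kd and stoichiometry were obtained from the isothermal heat curve and binding isotherm.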
Background: ITC needs no label: the signal is the heat of the interaction.

The subject of assay [8] is Quadruplex DNA. Briefly: Stabilization of G-quadruplex c-KIT1 5-FAM-GGGAGGGCGCTGGGAGGAGGG-TAMRA-3 (unknown origin) assessed as change in melting temperature at 3 uM incubated for 1 hr in dark condition by FRET-based melting assay. Type of assay: nucleic-acid assay. The gist of the method: as §1
Assay [9] in a line: Induction of cell permeation in human c-KIT-positive K562 cell membrane assessed as fold increase in (G- quadruplex/antibody complex) BG4 foci at 3 uM measured after 24 hrs by immunofluorescence assay. Type of assay: functional. The gist of the method:
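K562 cells were treated with ligand (3 or 5.5 μM) and immunostained with G4-specific antibody BG4. Nuclear BG4 foci were counted by confocal microscopy and expressed relative to untreated cells.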

Assay [10] has as its system Quadruplex DNA. Kind of assay: Stabilization of G-quadruplex h-TELO 5-FAM-TTGGGTTAGGGTTAGGGTTAGGGA-TAMRA-3 (unknown origin) assessed as change in melting temperature at 10 uM incubated for 1 hr in dark condition by FRET-based melting assay. Type of assay: nucleic-acid assay. An outline of the steps:
as §1

In assay [11] the test system is Quadruplex DNA. Briefly: Stabilization of G-quadruplex c-KIT1 5-FAM-GGGAGGGCGCTGGGAGGAGGG-TAMRA-3 (unknown origin) assessed as change in melting temperature at 7 uM incubated for 1 hr in dark condition by FRET-based melting assay. Type of assay: nucleic-acid assay. The gist of the method: as §1
Assay [12] deals with Quadruplex DNA. Briefly: Stabilization of G-quadruplex VEGF 5-FAM-CGGGGCGGGCCGGGGGCGGGGT-TAMRA-3 (unknown origin) assessed as change in melting temperature at 1 uM incubated for 1 hr in dark condition by FRET-based melting assay. Type of assay: nucleic-acid assay. An outline of the steps: as §4
Assay [13] concerns Quadruplex DNA. Kind of assay: Binding affinity to G-quadruplex c-KIT1 5-FAM-GGGAGGGCGCTGGGAGGAGGG-TAMRA-3 (unknown origin) assessed as stability by CD spectra analysis. Format: nucleic-acid assay.
Assay [14] has as its system Quadruplex DNA. Kind of assay: Binding affinity to excessive G-quadruplex c-KIT2 5-FAM-GGGCGGGCGCGAGGGAGGGG-TAMRA-3 (unknown origin) assessed as fold increase in fluorescence intensity at 1 uM incubated for 1 hr in dark condition by fluorescence spectroscopy assay. Type of assay: nucleic-acid assay. The gist of the method:
as §2

The subject of assay [15] is Quadruplex DNA. Briefly: Stabilization of G-quadruplex c-KIT1 5-FAM-GGGAGGGCGCTGGGAGGAGGG-TAMRA-3 (unknown origin) assessed as change in melting temperature at 1 uM incubated for 1 hr in dark condition by FRET-based melting assay. Type of assay: nucleic-acid assay. The gist of the method:
as §4

The subject of assay [16] is Quadruplex DNA. Briefly: Stabilization of G-quadruplex c-MYC 5-FAM-TGGGGAGGGTGGGGAGGGTGGGGAAGG-TAMRA- 3 (unknown origin) assessed as change in melting temperature at 1 uM incubated for 1 hr in dark condition by FRET-based melting assay. Type of assay: nucleic-acid assay. An outline of the steps:
as §4

In assay [17] the test system is Quadruplex DNA. Kind of assay: Stabilization of 5-FAM/3-TAMRA labelled G-quadruplex c-KIT1 5-FAM-GGGAGGGCGCTGGGAGGAGGG-TAMRA-3 (unknown origin) assessed as change in melting temperature incubated for 1 hr in dark condition by FRET-based melting assay. Type of assay: nucleic-acid assay. The note with it: dose 1-10 µM. The gist of the method: as §1
Assay [18] in a line: Reduction of c-KIT protein expression in human K562 cells at 6 uM measured after 24 hrs by Western blotting analysis relative to control. Type of assay: functional. The gist of the method:
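K562 cells were treated with ligand (3 and 6 μM or 5.5 and 11 μM). c-KIT protein was measured by Western blot with GAPDH as the housekeeping reference, relative to control.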

A further assay deals with MCF7. Kind of assay: Cytotoxicity against human MCF7 cells assessed as cell viability measured after 24 hrs by XTT formazan assay. Format: functional, cell-based. The note with it: MCF7, 24 h.
In assay [19] the test system is K562. Briefly: Attenuation of proto-oncogene expression in human c-KIT-positive K562 cells assessed as reduction in c-KIT oncogene expression at 6 uM measured after 24 hrs by qRT-PCR analysis relative to control. Format: functional. The gist of the method: as §3

Molecules are shown by their SMILES. pIC50, pKd: −log10 of the molar value. The source made the active and inactive calls. No cut-off for these calls is given here.

The source of these data is ChEMBL document CHEMBL5344453, “Selective Recognition of c-KIT 1 G-Quadruplex by Structural Tuning of Heteroaromatic Scaffolds and Side Chains” (ACS Med Chem Lett, 2024).

As usually defined, the ΔTm is the change in melting temperature against a reference sample. Broadly, the inhibition is the percentage by which the read-out fell short of the control. The term pKd denotes the negative decadic logarithm of the Kd, by convention in mol/L. As usually defined, the pIC50 is the negative decadic logarithm of the IC50, by convention in mol/L. As for `CN(C)CCCNC(=O)c1ccc(-n2cc(-c3ccc4[nH]c5ccccc5c4c3)nn2)cc1`, the ΔTm with Quadruplex DNA [1] was found to be 11.2 °C; with Quadruplex DNA [4], 12.1 °C; with Quadruplex DNA [5], 2.2 °C; in the assay with Quadruplex DNA [8], 22.6 °C; in the assay on Quadruplex DNA [10], 20.3 °C; in the assay on Quadruplex DNA [11] it was 26.5 °C. In addition, the shift in melting temperature (ΔTm) came out at 3.5 °C with Quadruplex DNA [12], 20.1 °C with Quadruplex DNA [15] and 3.2 °C in the assay on Quadruplex DNA [16]. Moreover, the fold change (FC) in the assay on Quadruplex DNA [2] was 5.2; in assay [9], 5.4; with Quadruplex DNA [14], 1.6. Also, the inhibition at 3 µM in the assay on K562 [3] stood at 28%. In addition, the inhibition at 6 µM worked out at 69% in assay [6], 65.5% in assay [18] and 73% in the assay on K562 [19]. Further, the values for the negative-log Kd (pKd) with Calf thymus DNA and at Quadruplex DNA [7] were 5.40 and 5.80, respectively. Besides, in the assay on Quadruplex DNA [13], the outcome was Active. Besides, the Activity entry in the assay on Quadruplex DNA [17] was “Dose-Dependent Effect”. Moreover, the pIC50 in the assay on MCF7 was 4.70.
